Among the data in ChEMBL document CHEMBL4038327, “Inhibitory Kappa B Kinase α (IKKα) Inhibitors That Recapitulate Their Selectivity in Cells against Isoform-Related Biomarkers” (J Med Chem, 2017) are Ki values, retold here.

The target of assay [1] is T1, Inhibitor of nuclear factor kappa-B kinase subunit alpha (Homo sapiens, UniProt O15111).
T1 sequence (O15111 whole entry): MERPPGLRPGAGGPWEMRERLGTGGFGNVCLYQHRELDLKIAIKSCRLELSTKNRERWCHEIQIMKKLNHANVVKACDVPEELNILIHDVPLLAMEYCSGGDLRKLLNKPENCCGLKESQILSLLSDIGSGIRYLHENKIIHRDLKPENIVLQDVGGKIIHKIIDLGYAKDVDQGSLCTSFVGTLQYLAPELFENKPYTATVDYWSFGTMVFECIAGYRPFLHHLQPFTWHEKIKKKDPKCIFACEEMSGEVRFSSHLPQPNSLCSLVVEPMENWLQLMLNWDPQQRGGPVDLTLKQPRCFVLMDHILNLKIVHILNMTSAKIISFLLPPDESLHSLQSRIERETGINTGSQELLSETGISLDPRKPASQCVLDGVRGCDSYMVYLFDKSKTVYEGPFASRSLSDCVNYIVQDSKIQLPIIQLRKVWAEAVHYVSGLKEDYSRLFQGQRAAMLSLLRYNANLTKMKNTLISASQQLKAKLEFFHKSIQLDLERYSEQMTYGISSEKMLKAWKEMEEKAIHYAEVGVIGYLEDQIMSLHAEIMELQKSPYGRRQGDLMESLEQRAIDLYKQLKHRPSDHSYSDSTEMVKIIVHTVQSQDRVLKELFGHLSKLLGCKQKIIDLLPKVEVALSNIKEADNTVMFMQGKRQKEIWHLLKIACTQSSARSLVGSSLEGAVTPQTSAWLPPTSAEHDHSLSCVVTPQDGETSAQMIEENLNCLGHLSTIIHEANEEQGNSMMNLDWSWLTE
The experiment in a line: Inhibition of recombinant human N-terminal GST-tagged IKKalpha (1 to 745 residues) expressed in baculovirus expression system using biotinylated IkBalpha as substrate after 60 mins by DELFIA.

For assay [2], the target named is T2, Inhibitor of nuclear factor kappa-B kinase subunit beta (Homo sapiens, UniProt O14920).
T2 sequence (O14920 whole entry): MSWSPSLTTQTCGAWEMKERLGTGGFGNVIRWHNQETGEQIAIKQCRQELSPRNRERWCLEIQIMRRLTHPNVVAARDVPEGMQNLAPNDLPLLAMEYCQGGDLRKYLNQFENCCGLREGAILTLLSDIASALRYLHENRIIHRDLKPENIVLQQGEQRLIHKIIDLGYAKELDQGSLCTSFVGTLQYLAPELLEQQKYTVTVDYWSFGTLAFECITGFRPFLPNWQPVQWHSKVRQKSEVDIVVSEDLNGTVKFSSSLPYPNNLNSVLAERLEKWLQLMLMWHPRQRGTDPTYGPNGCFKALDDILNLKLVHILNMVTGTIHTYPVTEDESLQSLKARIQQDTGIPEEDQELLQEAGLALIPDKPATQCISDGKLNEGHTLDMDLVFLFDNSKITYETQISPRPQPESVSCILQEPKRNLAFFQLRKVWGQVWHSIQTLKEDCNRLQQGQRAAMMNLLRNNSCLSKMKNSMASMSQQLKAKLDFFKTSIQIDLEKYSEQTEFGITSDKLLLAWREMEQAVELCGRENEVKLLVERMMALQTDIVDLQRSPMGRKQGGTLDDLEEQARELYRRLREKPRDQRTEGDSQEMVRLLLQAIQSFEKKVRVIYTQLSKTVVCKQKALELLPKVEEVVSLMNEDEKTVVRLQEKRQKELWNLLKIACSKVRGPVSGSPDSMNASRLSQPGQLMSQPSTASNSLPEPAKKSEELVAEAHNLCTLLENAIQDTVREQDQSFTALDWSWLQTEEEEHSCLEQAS
The experiment in a line: Inhibition of recombinant full length human IKKbeta expressed in baculovirus infected sf9 insect cells using biotinylated IkBalpha as substrate after 60 mins by DELFIA. Put shortly:
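Recombinant IKKβ (37 nM) was incubated with biotinylated IκB-α (Ser32) peptide (0.375 μM) and 40 μM ATP in Tris-HCl pH 7.5 with MgCl2, EDTA, DTT and BSA for 60 min at 30 °C. The reaction was quenched with EDTA and captured on streptavidin. Detection used anti-phospho-IκBα (Ser32/36) mAb plus Eu-anti-mouse IgG, read by time-resolved fluorescence (340/615 nm). Apparent Ki was obtained via Cheng–Prusoff, n=3.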

As for `N#Cc1c[nH]c2nc(N)nc(N3CCN(CCCO)CC3)c12`, the Ki (in general, the equilibrium dissociation constant of an inhibitor or competing ligand from its target) in assay [1] is 12.1 µM; in assay [2] it was over 30 µM.

Consider `N#Cc1c[nH]c2nc(N)nc(N)c12`, for which the Ki in assay [1] and in assay [2] was over 30 µM each time.

As for `N#Cc1c[nH]c2nc(N)nc(N3CCCCC3)c12`, the results for the Ki in assay [1] and in assay [2] were 5.3 µM and over 30 µM, respectively.

Turning to `N#Cc1c[nH]c2nc(N)nc(NCCO)c12`, the Ki was 1.6 µM in assay [1] and over 30 µM in assay [2].

`N#Cc1c[nH]c2nc(N)nc(-c3cccc(CO)c3)c12`: the Ki turned out to be 9.8 µM in assay [1] and 4 µM in assay [2].

Turning to `CN1CCN(c2nc(N)nc3[nH]cc(C#N)c23)CC1`, the Ki in assay [1] and in assay [2] was over 30 µM each time.

For the compound `N#Cc1c[nH]c2nc(N)nc(-c3cccc(S(N)(=O)=O)c3)c12`, the values for the inhibitory constant (Ki) in assay [1] and in assay [2] were 5.3 µM and 5.9 µM, respectively.

On to `Nc1nc(NC2CCCCC2)c2c(C(F)(F)F)c[nH]c2n1`, for which the Ki in assay [1] and in assay [2] was over 30 µM in each case.

Regarding `Nc1nc(N2CCCCC2)c2cc[nH]c2n1`, the Ki in assay [1] and in assay [2] was over 30 µM in each case.

Take `NS(=O)(=O)c1ccc(-c2ncnc3[nH]ccc23)cc1`: the Ki was 1.5 µM in assay [1] and 2.5 µM in assay [2].

`N#Cc1c[nH]c2nc(N)nc(N3CCN(c4ccccc4)CC3)c12`: the Ki in assay [1] and in assay [2] was over 30 µM in each case.

`N#Cc1c[nH]c2nc(N)nc(-c3cccc(C(N)=O)c3)c12`: the Ki in assay [1] and in assay [2] was over 30 µM throughout.

Take `N#Cc1c[nH]c2nc(N)nc(N3CCC[C@H]3CO)c12`: the Ki is 3.1 µM in assay [1] and over 30 µM in assay [2].

Consider `N#Cc1c[nH]c2nc(N)nc(N3CCN(CCO)CC3)c12`, for which the Ki in assay [1] and in assay [2] was over 30 µM each time.

For the compound `N#Cc1c[nH]c2nc(N)nc(-c3ccc(O)cc3)c12`, the figures for the inhibition constant (Ki) in assay [1] and in assay [2] were 1.6 µM and 20 µM, respectively.

As for `N#Cc1c[nH]c2nc(N)nc(Nc3ccc(C(=O)O)cc3)c12`, the Ki in assay [1] and in assay [2] was over 30 µM throughout.

Consider `N#Cc1c[nH]c2nc(N)nc(-c3ccccc3S(N)(=O)=O)c12`, for which the Ki in assay [1] and in assay [2] was over 30 µM in each case.

On to `N#Cc1c[nH]c2nc(N)nc(Nc3ccccc3)c12`, for which the Ki was 13 µM in assay [1] and over 30 µM in assay [2].

In the case of `N#Cc1c[nH]c2nc(N)nc(-c3ccc(F)cc3)c12`, the Ki in assay [1] was 10 µM; in assay [2], over 30 µM.

In the case of `N#Cc1c[nH]c2nc(N)nc(N3CCC[C@@H]3CO)c12`, the Ki is 2.5 µM in assay [1] and over 30 µM in assay [2].

As to `N#Cc1c[nH]c2nc(N)nc(NCc3ccccc3)c12`, the Ki is 5.3 µM in assay [1] and over 30 µM in assay [2].

Turning to `N#Cc1c[nH]c2nc(N)nc(-c3ccccc3CO)c12`, the Ki in assay [1] and in assay [2] was over 30 µM each time.

Regarding `N#Cc1c[nH]c2nc(N)nc(N3CC[C@H](O)C3)c12`, the figures for the Ki in assay [1] and in assay [2] were 6 µM and over 30 µM, respectively.

`Nc1nc(Cl)c2cc[nH]c2n1`: the inhibition constant (Ki) in assay [1] and in assay [2] was over 30 µM in each case.

Take `CS(=O)(=O)Nc1ccc(-c2nc(N)nc3[nH]cc(C#N)c23)cc1`: the Ki in assay [1] is 1.4 µM; in assay [2], 0.1 µM.

On to `N#Cc1c[nH]c2nc(N)nc(-c3cccc(O)c3)c12`, for which the Ki in assay [1] was 2.4 µM; in assay [2], 3.8 µM.

Take `N#Cc1c[nH]c2nc(N)nc(Nc3ccc(S(N)(=O)=O)cc3)c12`: the results for the Ki in assay [1] and in assay [2] were 10 µM and over 30 µM, respectively.

Take `N#Cc1c[nH]c2nc(N)nc(Cl)c12`: the Ki in assay [1] was 4 µM; in assay [2], over 30 µM.

Regarding `N#Cc1c[nH]c2nc(N)nc(-c3ccc(C(N)=O)cc3)c12`, the Ki was 16 µM in assay [1] and over 30 µM in assay [2].

On to `N#Cc1c[nH]c2nc(N)nc(N(CCO)C3CCCCC3)c12`, for which the Ki in assay [1] and in assay [2] was over 30 µM in each case.

For `N#Cc1c[nH]c2nc(N)nc(N3CCOCC3)c12`, the Ki in assay [1] is over 30 µM; in assay [2], 20 µM.

Turning to `N#Cc1c[nH]c2nc(N)nc(NCCN3CCOCC3)c12`, the Ki in assay [1] and in assay [2] was over 30 µM each time.

On to `N#Cc1c[nH]c2nc(N)nc(NC3CCCCC3)c12`, for which the Ki in assay [1] is 1.8 µM; in assay [2] it was over 30 µM.

In the case of `N#Cc1c[nH]c2nc(N)nc(-c3ccccc3F)c12`, the Ki in assay [1] was 2 µM; in assay [2] it was over 30 µM.

As for `CS(=O)(=O)c1ccc(-c2nc(N)nc3[nH]cc(C#N)c23)cc1`, the inhibition constant (Ki) was determined as 2.4 µM in assay [1] and 0.3 µM in assay [2].

Turning to `N#Cc1c[nH]c2nc(N)nc(-c3ccccc3)c12`, the Ki in assay [1] was 1.7 µM; in assay [2], over 30 µM.

On to `N#Cc1c[nH]c2nc(N)nc(-c3cccc(F)c3)c12`, for which the Ki in assay [1] is 7.7 µM; in assay [2], over 30 µM.

Turning to `Nc1nc(N[C@H]2CC[C@H](O)CC2)c2cc[nH]c2n1`, the Ki in assay [1] and in assay [2] was over 30 µM each time.

As for `N#Cc1c[nH]c2ncnc(-c3ccc(S(N)(=O)=O)cc3)c12`, the Ki in assay [1] was 2.1 µM; in assay [2], over 30 µM.

Turning to `Cc1ccc(NS(=O)(=O)c2ccc(-c3nc(N)nc4[nH]cc(C#N)c34)cc2)cc1`, the Ki in assay [1] was 16 µM; in assay [2] it was 1.4 µM.

`Nc1nc(NC2CCCCC2)c2cc[nH]c2n1`: the Ki in assay [1] and in assay [2] was over 30 µM each time.

On to `N#Cc1c[nH]c2nc(N)nc(N3CC[C@@H](O)C3)c12`, for which the Ki in assay [1] and in assay [2] was over 30 µM each time.

As to `NC(=O)c1c[nH]c2nc(N)nc(N[C@H]3CC[C@H](O)CC3)c12`, the Ki in assay [1] and in assay [2] was over 30 µM throughout.

Regarding `N#Cc1c[nH]c2nc(N)nc(NCC3CC3)c12`, the Ki in assay [1] was 16 µM; in assay [2] it was over 30 µM.

As to `N#Cc1c[nH]c2nc(N)nc(N[C@H]3CC[C@H](O)CC3)c12`, the figures for the Ki in assay [1] and in assay [2] were 2 µM and over 30 µM, respectively.

`CN(c1nc(N)nc2[nH]cc(C#N)c12)C1CCCCC1`: the Ki in assay [1] and in assay [2] was over 30 µM in each case.

With `CNc1nc(N)nc2[nH]cc(C#N)c12`, the figures for the Ki in assay [1] and in assay [2] were 13 µM and over 30 µM, respectively.

On to `Nc1nc(-c2ccc(S(N)(=O)=O)cc2)c2cc[nH]c2n1`, for which the inhibition constant Ki in assay [1] was determined as 2.9 µM; in assay [2] it was 0.61 µM.

As for `N#Cc1c[nH]c2nc(N)nc(-c3ccccc3O)c12`, the Ki was 15 µM in assay [1] and over 30 µM in assay [2].

As to `N#Cc1c[nH]c2nc(N)nc(N[C@@H]3C[C@H](O)[C@@H](O)[C@H]3O)c12`, the values for the Ki in assay [1] and in assay [2] were 0.8 µM and 3.6 µM, respectively.

In the case of `CNS(=O)(=O)c1ccc(-c2nc(N)nc3[nH]cc(C#N)c23)cc1`, the Ki in assay [1] is 1.7 µM; in assay [2], 0.4 µM.

Turning to `N#Cc1c[nH]c2nc(N)nc(-c3ccccc3C(N)=O)c12`, the Ki in assay [1] and in assay [2] was over 30 µM in each case.

Regarding `N#Cc1c[nH]c2nc(N)nc(N3CCC(S(N)(=O)=O)CC3)c12`, the Ki in assay [1] stood at 5.3 µM; in assay [2], 5.9 µM.
